Active and inactive are the calls of the source. The rule behind the calls is not given here.
Columns and labels:
NCI-H2228 [1] = experiment: Cytotoxicity against human NCI-H2228 cells assessed as cell viability after 72 hrs by MTS assay; format: functional, cell-based; conditions: NCI-H2228, 72 h
Procedure, shortened: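 H2228 cells seeded and grown 24 h, then exposed in triplicate to a range of concentrations for 72 h at 37 °C, 5% CO₂. MTS (5 mg/mL solution) added for 4 h, medium removed, plates shaken, absorbance read at 570 nm. Inhibition computed against controls. IC50 = concentration giving 50% growth inhibition.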

NCI-H2228 [2] = experiment: Antitumor activity against human NCI-H2228 cells xenografted in Rowett nude rat assessed as tumor growth inhibition at 30 mg/kg/day, po administered for 14 days measured on day 15; format: functional, organism-based
Procedure, shortened: (§1)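 RNU nude rats carrying H2228 tumours, randomized at mean tumour size 150 mm³ (n = 6 per group). Dosed by oral gavage, vehicle 0.5% MC/0.5% Tween 80, 10 μL/g body weight, daily for 14 days starting day 15 post-implant. Tumour volume = ab²/2. Rats killed after 14 days and tumours excised and weighed. Inhibition = (control mean tumour weight − treated mean)/control mean × 100%.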

Plasma = experiment: Drug uptake in Sprague-Dawley rat plasma at 25 mg/kg, po measured over 24 hrs by HPLC analysis; format: ADME, organism-based; parameters: dose 25 mg/kg, route oral; conditions: in vivo
Procedure, shortened: (§2)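 Male SD rats, 200–220 g, randomized into three groups (n = 4). Single oral gavage dose in 0.5% MC/0.5% Tween 80 at 10 μL/g. Plasma sampled at 0.5, 1, 3, 5, 8 and 24 h, deproteinized with ethyl acetate, vortexed and centrifuged at 4000 rpm for 5 min. Organic phase analysed for ceritinib by HPLC.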

Rattus norvegicus [3] = experiment: Prodrug conversion in Sprague-Dawley rat assessed as release of ceritinib in plasma at 38.28 mg/kg, po measured over 24 hrs by HPLC analysis; format: ADME, organism-based; parameters: dose 38.28 mg/kg, route oral; conditions: in vivo; procedure, shortened: as §2
NCI-H2228 [4] = experiment: Antitumor activity against human NCI-H2228 cells xenografted in Rowett nude rat assessed as tumor growth inhibition at 38.28 mg/kg/day, po administered for 14 days measured on day 15 relative to vehicle-treated control; format: functional; conditions: read-out: TGI; procedure, shortened: as §1
Rattus norvegicus [5] = experiment: Toxicity in Rowett nude rat xenografted with human NCI-H2228 cells assessed as body weight reduction at 38.28 mg/kg/day, po administered for 14 days measured during compound treatment; format: organism-based; parameters: route oral; conditions: in vivo, 336 h
Procedure, shortened: (§3)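 H2228 xenograft-bearing RNU nude rats (n = 6 per group, mean starting tumour 150 mm³) given daily oral gavage in 0.5% MC/0.5% Tween 80, 10 μL/g, for 14 consecutive days. Body weight tracked regularly throughout dosing.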

Rattus norvegicus [6] = experiment: Prodrug conversion in Sprague-Dawley rat assessed as release of ceritinib in plasma at 36.24 mg/kg, po measured over 24 hrs by HPLC analysis; format: ADME, organism-based; parameters: dose 36.24 mg/kg, route oral; conditions: in vivo; procedure, shortened: as §2
NCI-H2228 [7] = experiment: Antitumor activity against human NCI-H2228 cells xenografted in Rowett nude rat assessed as tumor growth inhibition at 36.24 mg/kg/day, po administered for 14 days measured on day 15; format: functional, organism-based; procedure, shortened: as §1
Rattus norvegicus [8] = experiment: Toxicity in Rowett nude rat xenografted with human NCI-H2228 cells assessed as body weight reduction at 36.24 mg/kg/day, po administered for 14 days measured during compound treatment; format: organism-based; parameters: route oral; conditions: in vivo, 336 h; procedure, shortened: as §3

| Compound | IC50 (NCI-H2228 [1]) | further results |
| --- | --- | --- |
| Cc1cc(Nc2ncc(Cl)c(Nc3ccccc3S(=O)(=O)C(C)C)n2)c(OC(C)C)cc1C1CCN(P(=O)(O)OCc2ccccc2)CC1 | 0.0574 µM | – |
| CCOC(=O)N1CCC(c2cc(OC(C)C)c(Nc3ncc(Cl)c(Nc4ccccc4S(=O)(=O)C(C)C)n3)cc2C)CC1 | 1.2 µM | – |
| Cc1cc(Nc2ncc(Cl)c(Nc3ccccc3S(=O)(=O)C(C)C)n2)c(OC(C)C)cc1C1CCN(P(=O)(Oc2ccccc2)Oc2ccccc2)CC1 | 14.4 µM | – |
| Cc1cc(Nc2ncc(Cl)c(Nc3ccccc3S(=O)(=O)C(C)C)n2)c(OC(C)C)cc1C1CCNCC1 [CERITINIB] | 0.103 µM | TGI (NCI-H2228 [2]): Active; Drug uptake (Plasma): Active |
| Cc1cc(Nc2ncc(Cl)c(Nc3ccccc3S(=O)(=O)C(C)C)n2)c(OC(C)C)cc1C1CCN(C(=O)OCOP(=O)(O)O)CC1 | 0.024 µM | Drug metabolism (Rattus norvegicus [3]): metabolite_notdetected; inhibition in vivo at 38.28 mg/kg/day (NCI-H2228 [4]): 80%; Activity (Rattus norvegicus [5]): Non-toxic |
| Cc1cc(Nc2ncc(Cl)c(Nc3ccccc3S(=O)(=O)C(C)C)n2)c(OC(C)C)cc1C1CCN(C(=O)OCOP(=O)(OCc2ccccc2)OCc2ccccc2)CC1 | 1.04 µM | – |
| CC(=O)OCOC(=O)N1CCC(c2cc(OC(C)C)c(Nc3ncc(Cl)c(Nc4ccccc4S(=O)(=O)C(C)C)n3)cc2C)CC1 | 0.12 µM | Drug metabolism (Rattus norvegicus [6]): metabolite_notdetected; TGI (NCI-H2228 [7]): inactive; Activity (Rattus norvegicus [8]): Non-toxic |
| CCOP(=O)(OCC)N1CCC(c2cc(OC(C)C)c(Nc3ncc(Cl)c(Nc4ccccc4S(=O)(=O)C(C)C)n3)cc2C)CC1 | 0.571 µM | – |
| COC(=O)N1CCC(c2cc(OC(C)C)c(Nc3ncc(Cl)c(Nc4ccccc4S(=O)(=O)C(C)C)n3)cc2C)CC1 | 1.11 µM | – |
| CCCCCOC(=O)N1CCC(c2cc(OC(C)C)c(Nc3ncc(Cl)c(Nc4ccccc4S(=O)(=O)C(C)C)n3)cc2C)CC1 | 67.2 µM | – |
| CCC(C)OC(=O)N1CCC(c2cc(OC(C)C)c(Nc3ncc(Cl)c(Nc4ccccc4S(=O)(=O)C(C)C)n3)cc2C)CC1 (stereo not given) | 7.4 µM | – |
| Cc1cc(Nc2ncc(Cl)c(Nc3ccccc3S(=O)(=O)C(C)C)n2)c(OC(C)C)cc1C1CCN(P(=O)(OCc2ccccc2)OCc2ccccc2)CC1 | 2.69 µM | – |
